Three compounds from ChEMBL document CHEMBL1128670, “Hypoxia-selective antitumor agents. 11. Chlorambucil N-oxide: a reappraisal of its synthesis, stability, and selective toxicity for hypoxic cells” (J Med Chem, 1995) can be followed below.

One may read the IC50 as the concentration needed to halve the response being measured. Low values mean higher potency, high ones lower potency.

Some results are limits rather than exact numbers.

The test system of one assay is UV4. As to the kind of experiment: Growth inhibition activity was measured in repair deficient UV4 cells under aerobic conditions (4 hours drug exposure). In kind it is functional, cell-based. The settings on record: Cricetulus griseus, UV4, 4 h.
For assay [1], the system named is CHO-AA8. As to the kind of experiment: Activity to reduce the surviving fraction to 10% (CT10) was used as an inverse measure of cytotoxic potency in aerobic conditions. In kind it is functional, Cricetulus griseus. In outline: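 Clonogenic survival assay in magnetically stirred 10 mL suspensions of late-log AA8 cells (10⁶/mL) under continuous gassing with 5% CO₂ in air. Samples were removed periodically during drug exposure. CT₁₀ is the concentration × time giving 10% surviving fraction, used as an inverse measure of cytotoxicity.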

For assay [2], the system named is CHO-AA8. As to the kind of experiment: Growth inhibition activity was measured in repair proficient AA8 cells under aerobic conditions (4 hours drug exposure). In kind it is functional, cell-based. The following applies: Cricetulus griseus, CHO-AA8, 4 h.
The nature of assay [3]: Ratio of activities reducing surviving fraction to 10% (T10) under aerobic vs hypoxic conditions. The format is functional. The method in brief:
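Late-log AA8 cells (10⁶/mL) in stirred 10 mL suspensions were gassed continuously with 5% CO₂ in air or in N₂, with periodic sampling for clonogenic survival. The time to 10% survival (T₁₀) was found under each gas at the same drug concentration. The value is the mean of air/N₂ T₁₀ ratios; errors are ranges (two determinations) or standard errors.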

`O=C(O)CCCc1ccc(N(CCCl)OCCCl)cc1`: the IC50 in the assay on UV4 was determined as 176 µM; in the assay with CHO-AA8 [2] it was 456 µM. The CT10 with CHO-AA8 [1] is greater than 2400 µM·h.

Regarding `O=C(O)CCCc1ccc(NCCCl)cc1`, the Ratio in assay [3] was 1.26. Besides, the IC50 in the assay with UV4 is 90 µM; in the assay on CHO-AA8 [2], greater than 250 µM. In the assay with CHO-AA8 [1], this compound displayed a CT10 of 2080 µM·h.

Turning to `O=C(O)CCCc1ccc(N(CCCl)CCCl)cc1` [CHLORAMBUCIL], the Ratio in assay [3] came to 1.28. Moreover, the figures for the IC50 in the assay with UV4 and in the assay on CHO-AA8 [2] were 1.2 µM and 38 µM, respectively. In the assay on CHO-AA8 [1], this compound yielded a CT10 of 85.2 µM·h.
